Our source for the MIC and IC50 values is ChEMBL document CHEMBL4190231, “Anti-Cryptococcus Phenalenones and Cyclic Tetrapeptides from Auxarthron pseudauxarthron” (J Nat Prod, 2017).

For orientation: IC50 means the concentration needed to halve the response being measured. Low values mean greater potency in that assay, high ones weaker potency in that assay.

Values after ≈ are worked out from the molar mass of the structure shown.

For test [1], the system named is Cryptococcus neoformans. Description: Antifungal activity against Cryptococcus neoformans H99 after 48 hrs by resazurin assay. The note with it: var grubii H99 , read-out: MIC100. The class given is functional. The gist of the method:
(§1)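 Broth serial dilution MIC per NCCLS, in 96-well plates with YM medium (1% maltose extract, 0.2% yeast extract, 0.4% agar). Compounds were dissolved in DMSO and diluted in medium, with amphotericin B as positive control. Incubation was at 25 °C, read at 24 h for C. albicans and 48 h for C. neoformans. Read-outs were visual, OD and PrestoBlue resazurin. MIC is the lowest concentration giving 100% inhibition versus untreated growth.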

In test [2] the test system is Candida albicans. Description: Antifungal activity against Candida albicans ATCC 10231 after 24 hrs by resazurin assay. The format is functional. The note with it: ATCC 10231, 24 h, read-out: MIC100. The gist of the method:
as §1
A general note: Resazurin is reduced to fluorescent resorufin, in cell work by metabolically active cells.

For test [3], the system named is MDA-MB-231. As to the kind of experiment: Cytotoxicity against human MDA-MB-231 cells by Celltiter-Glo assay. The class given is functional, cell-based. The method in brief:
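Viability was measured with CellTiter-Glo reagent added 1:1 to well medium. Plates were kept foil-covered and shaken 2 min at room temperature, paused 2 min, then shaken another 2 min. Luminescence was read on a plate reader.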
(In general: In ATP-based viability assays light output follows the ATP content of the culture.)

In test [4] the test system is MDA-MB-453. As to the kind of experiment: Cytotoxicity against human MDA-MB-453 cells by Celltiter-Glo assay. The format is functional, cell-based.

Take `COc1cc(O)c2c3c(c(O)cc(C)c13)C1=C(C)C(=O)CC1(O)C2=O` (configuration not stated): the MIC in test [1] was determined as 25.6 µg/mL (≈ 75.2 µM); in test [2], 51.2 µg/mL (≈ 150 µM). Besides, the IC50 in test [3] and in test [4] was > 20 µM each time.

Regarding `CCC(=O)C(C)C1(O)C(=O)c2c(O)cc(C)c3c(OC)cc(O)c(c23)C1=O` (configuration not stated), the MIC in test [1] and in test [2] was 6.4 µg/mL (≈ 17.2 µM) in each case. For the same molecule, the IC50 in test [3] and in test [4] was > 20 µM in each case.

As to `COc1cc(O)c2c3c(c(O)cc(C)c13)C(=O)C(O)(CC(C)=O)C2=O` (configuration not stated), the MIC in test [1] and in test [2] was 51.2 µg/mL (≈ 149 µM) each time. In addition, the half-inhibitory concentration (IC50) in test [3] and in test [4] was > 20 µM throughout.

In the case of `CCC(=O)CC1(O)C(=O)c2c(O)cc(C)c3c(OC)cc(O)c(c23)C1=O` (configuration not stated), the MIC was determined as 12.8 µg/mL (≈ 35.7 µM) in test [1] and 25.6 µg/mL (≈ 71.4 µM) in test [2]. Also, the IC50 in test [3] and in test [4] was > 20 µM throughout.

As for `COc1cc(O)c2c3c(c(O)cc(C)c13)C(=O)C(O)(C(C)C(C)=O)C2=O` (configuration not stated), the MIC in test [1] and in test [2] was 3.2 µg/mL (≈ 8.93 µM) throughout. Besides, the IC50 in test [3] and in test [4] was > 20 µM in each case.

For `C[C@@H]1[C@H](O)[C@@H](C)/C=C/C=C/C=C/C=C/C=C/C=C/C=C/[C@H](O[C@@H]2O[C@H](C)[C@@H](O)[C@H](N)[C@@H]2O)C[C@@H]2O[C@](O)(C[C@@H](O)C[C@@H](O)[C@H](O)CC[C@@H](O)C[C@@H](O)CC(=O)O[C@H]1C)C[C@H](O)[C@H]2C(=O)O` [AMPHOTERICIN B], the MIC in test [1] and in test [2] was 0.8 µg/mL (≈ 0.866 µM) in each case.
